Reference: ChEMBL document CHEMBL1165950, “Design and synthesis of new potent anticancer pyrazoles with high FLT3 kinase inhibitory selectivity” (Bioorg Med Chem, 2010)

How the values were obtained:
Format in all cases: functional
HOP-62 = experiment: Cytotoxicity against human HOP62 cells assessed as cell growth at 0.01 uM after 48 hrs by sulforhodamine B assay; settings: HOP-62, 48 h, read-out: Activity
EKVX [1] = experiment: Cytotoxicity against human EKVX cells assessed as cell growth at 10 uM; settings: read-out: Activity
Summary of the method: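 Single-dose NCI-60 screen at 10 µM. Cells were grown in RPMI 1640 with 5% FBS and 2 mM L-glutamine, then treated for 48 h at 37 °C. Protein was measured by SRB staining with absorbance at 515 nm. Percentage growth was recorded, and inhibition percentage was calculated as 100 minus growth percentage.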

HCT-15 [2] = experiment: Cytotoxicity against human HCT15 cells assessed as cell growth at 1 uM after 48 hrs by sulforhodamine B assay; settings: HCT-15, 48 h, read-out: Activity
MOLT-4 = experiment: Cytotoxicity against human MOLT4 cells assessed as cell growth at 1 uM after 48 hrs by sulforhodamine B assay; settings: MOLT-4, 48 h, read-out: Activity
U-251 = experiment: Cytotoxicity against human U251 cells assessed as cell growth at 0.001 uM after 48 hrs by sulforhodamine B assay; settings: U-251, 48 h, read-out: Activity
MDA-MB-435 = experiment: Cytotoxicity against human MDA-MB-435 cells assessed as cell growth at 10 uM; settings: read-out: Activity
Summary of the method: (§1)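 NCI-60 screen: cells grown in RPMI 1640 with 5% FBS and 2 mM L-glutamine, plated at 5000–40,000 cells/well according to doubling time, and preincubated 24 h at 37 °C, 5% CO2. The single 10 µM dose (DMSO stock) was added, then incubated 48 h. Cells were TCA-fixed and stained with 0.4% SRB, read at 515 nm, and growth % calculated against time-zero and control plates.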

HCT-15 [3] = experiment: Cytotoxicity against human HCT15 cells assessed as cell growth at 10 uM after 48 hrs by sulforhodamine B assay; settings: HCT-15, 48 h, read-out: Activity
SW-620 = experiment: Cytotoxicity against human SW620 cells assessed as cell growth at 1 uM after 48 hrs by sulforhodamine B assay; settings: SW-620, 48 h, read-out: Activity
SN12C = experiment: Cytotoxicity against human SN12C cells assessed as cell growth at 10 uM after 48 hrs by sulforhodamine B assay; settings: read-out: Activity
M14 = experiment: Growth inhibition of human M14 cells after 48 hrs by sulforhodamine B assay; settings: M14, 48 h; for CC50: read-out: LC50 (the source's name)
Summary of the method: (§2)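 NCI 60-cell screen, five-dose mode. Cells grown in RPMI 1640 with 5% FBS and 2 mM L-glutamine and plated at 5000-40,000 cells/well according to doubling time. After 24 h preincubation, a Tz plate was TCA-fixed. Five concentrations (10-fold or 1/2 log dilutions) were applied for 48 h at 37 °C. SRB staining read at 515 nm. IC50 taken from [(Ti-Tz)/(C-Tz)]×100 = 50.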

NCI-H23 = experiment: Cytotoxicity against human NCI-H23 cells assessed as cell growth at 0.001 uM after 48 hrs by sulforhodamine B assay; settings: NCI-H23, 48 h, read-out: Activity
SK-OV-3 = experiment: Growth inhibition of human SKOV3 cells after 48 hrs by sulforhodamine B assay; settings: SK-OV-3, 48 h; for CC50: read-out: LC50 (the source's name); summary of the method: as §2
HOP-92 [4] = experiment: Growth inhibition of human HOP92 cells after 48 hrs by sulforhodamine B assay; settings: HOP-92, 48 h; for CC50: read-out: LC50 (the source's name); summary of the method: as §2
[5] = Cytotoxicity against human Hs 578T cells assessed as cell growth at 0.01 uM after 48 hrs by sulforhodamine B assay; settings: read-out: Activity
HOP-92 [6] = experiment: Cytotoxicity against human HOP92 cells assessed as cell growth at 0.001 uM after 48 hrs by sulforhodamine B assay; settings: HOP-92, 48 h, read-out: Activity
PC-3 [7] = experiment: Cytotoxicity against human PC3 cells assessed as cell growth at 0.01 uM after 48 hrs by sulforhodamine B assay; settings: PC-3, 48 h, read-out: Activity
CCRF-CEM = experiment: Cytotoxicity against human CCRF-CEM cells assessed as cell growth at 0.001 uM after 48 hrs by sulforhodamine B assay; settings: read-out: Activity
Summary of the method: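 NCI-60 five-dose screen. Cells were grown in RPMI 1640 with 5% FBS and 2 mM L-glutamine, plated at 5000–40,000 cells/well and preincubated for 24 h. Time-zero plates were TCA-fixed. DMSO-solubilized drug was added at five concentrations (10-fold or ½-log serial dilutions) for 48 h at 37 °C, 5% CO2. Cells were TCA-fixed, stained with 0.4% SRB and read at 515 nm. Percent growth used time-zero, control and test absorbances.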

NCI-H460 = experiment: Cytotoxicity against human NCI-H460 cells assessed as cell growth at 10 uM; settings: read-out: Activity; summary of the method: as §1
SF-539 = experiment: Cytotoxicity against human SF539 cells assessed as cell growth at 100 nM after 48 hrs by sulforhodamine B assay; settings: SF-539, 48 h, read-out: Activity
LOX IMVI [8] = experiment: Cytotoxicity against human LOXIMVI cells assessed as cell growth at 0.001 uM after 48 hrs by sulforhodamine B assay; settings: read-out: Activity
SF-268 = experiment: Cytotoxicity against human SF268 cells assessed as cell growth at 1 uM after 48 hrs by sulforhodamine B assay; settings: SF-268, 48 h, read-out: Activity
SNB-75 = experiment: Cytotoxicity against human SNB75 cells assessed as cell growth at 10 uM; settings: read-out: Activity; summary of the method: as §1
KM12 = experiment: Cytotoxicity against human KM12 cells assessed as cell growth at 100 nM after 48 hrs by sulforhodamine B assay; settings: KM12, 48 h, read-out: Activity
MDA-MB-231 = experiment: Cytotoxicity against human MDA-MB-231 cells assessed as cell growth at 10 uM; settings: read-out: Activity; summary of the method: as §1
UACC-257 = experiment: Cytotoxicity against human UACC257 cells assessed as cell growth at 10 uM; settings: read-out: Activity; summary of the method: as §1
LOX IMVI [9] = experiment: Cytotoxicity against human LOXIMVI cells assessed as cell growth at 1 uM after 48 hrs by sulforhodamine B assay; settings: read-out: Activity
OVCAR-4 = experiment: Cytotoxicity against human OVCAR4 cells assessed as cell growth at 10 uM after 48 hrs by sulforhodamine B assay; settings: OVCAR-4, 48 h, read-out: Activity
OVCAR-5 [10] = experiment: Cytotoxicity against human OVCAR5 cells assessed as cell growth at 10 uM after 48 hrs by sulforhodamine B assay; settings: OVCAR-5, 48 h, read-out: Activity
OVCAR-5 [11] = experiment: Cytotoxicity against human OVCAR5 cells assessed as cell growth at 0.001 uM after 48 hrs by sulforhodamine B assay; settings: OVCAR-5, 48 h, read-out: Activity
PC-3 [12] = experiment: Cytotoxicity against human PC3 cells assessed as cell growth at 1 uM after 48 hrs by sulforhodamine B assay; settings: PC-3, 48 h, read-out: Activity
EKVX [13] = experiment: Cytotoxicity against human EKVX cells assessed as cell growth at 10 uM after 48 hrs by sulforhodamine B assay; settings: read-out: Activity
HCT-116 = experiment: Cytotoxicity against human HCT116 cells assessed as cell growth at 0.001 uM after 48 hrs by sulforhodamine B assay; settings: HCT-116, 48 h, read-out: Activity

| Structure (SMILES) | growth at 0.01 µM (HOP-62) | growth at 10 µM (EKVX [1]) | growth at 1 µM (HCT-15 [2]) | growth at 1 µM (MOLT-4) | growth at 0.001 µM (U-251) | growth at 10 µM (MDA-MB-435) | growth at 10 µM (HCT-15 [3]) | growth at 1 µM (SW-620) | growth at 10 µM (SN12C) | GI50 (M14) | growth at 0.001 µM (NCI-H23) | GI50 (SK-OV-3) | TGI (SK-OV-3) | CC50 (SK-OV-3) | GI50 (HOP-92 [4]) | TGI (HOP-92 [4]) | CC50 (HOP-92 [4]) | growth at 0.01 µM [5] | growth at 0.001 µM (HOP-92 [6]) | growth at 0.01 µM (PC-3 [7]) | also measured |
| --- | --- | --- | --- | --- | --- | --- | --- | --- | --- | --- | --- | --- | --- | --- | --- | --- | --- | --- | --- | --- | --- |
| COc1cc(C)cc(-c2c(-c3ccnc(-c4ccc(C(C)=O)cc4)c3)cnn2CC#N)c1 | 81% | 98.6% | 12% | 7% | 104% | 10.6% | 12% | 12% | 34% | 1.97 µM | 94% | 4.22 µM | > 100 µM | > 100 µM | 1.46 µM | 7.56 µM | > 100 µM | 98% | 84% | 88% | CC50 (M14): > 100 µM; growth at 0.001 µM (CCRF-CEM): 96%; growth at 10 µM (NCI-H460): 104%; growth at 0.1 µM (SF-539): 92%; growth at 0.001 µM (LOX IMVI [8]): 101%; growth at 1 µM (SF-268): 15%; growth at 10 µM (SNB-75): 57.9%; growth at 0.1 µM (KM12): 85%; growth at 10 µM (MDA-MB-231): 63.8%; growth at 10 µM (UACC-257): 92.8%; growth at 1 µM (LOX IMVI [9]): 19%; growth at 10 µM (OVCAR-4): 30%; growth at 10 µM (OVCAR-5 [10]): 72%; growth at 0.001 µM (OVCAR-5 [11]): 85%; growth at 1 µM (PC-3 [12]): 24%; growth at 10 µM (EKVX [13]): 46%; growth at 0.001 µM (HCT-116): 97% |
| COc1cc(C)cc(-c2nn(CC#N)cc2-c2ccc(-c3cccc(C(C)=O)c3)nc2)c1 | 83% | 51.6% | 12% | 19% | 98% | -27.8% | 3% | 4% | 18% | 1.17 µM | 94% | 3.13 µM | 9.1 µM | > 100 µM | 2.63 µM | 9.09 µM | > 100 µM | 100% | 84% | 88% | TGI (M14): 3.3 µM; growth at 0.001 µM (CCRF-CEM): 96%; growth at 10 µM (NCI-H460): 17.4%; growth at 0.1 µM (SF-539): 78%; growth at 0.001 µM (LOX IMVI [8]): 98%; growth at 1 µM (SF-268): 23%; growth at 10 µM (SNB-75): -23.9%; growth at 0.1 µM (KM12): 75%; growth at 10 µM (MDA-MB-231): 34.8%; growth at 10 µM (UACC-257): 50.8%; growth at 1 µM (LOX IMVI [9]): 23%; growth at 10 µM (OVCAR-4): 10%; growth at 10 µM (OVCAR-5 [10]): -18%; growth at 0.001 µM (OVCAR-5 [11]): 74%; growth at 1 µM (PC-3 [12]): 20%; growth at 10 µM (EKVX [13]): -10%; growth at 0.001 µM (HCT-116): 101% |
| Cc1cc(O)cc(-c2nn(CC#N)cc2-c2ccnc(-c3ccc(Oc4ccccc4)cc3)c2)c1 | 108% | 44.9% | -34% | -16% | 97% | 60.5% | -73% | -52% | -87% | 1.7 µM | 91% | 1.2 µM | 24.4 µM | 49.6 µM | 1.59 µM | 5.24 µM | 39.5 µM | 91% | 74% | 86% | TGI (M14): 3.12 µM; CC50 (M14): 5.73 µM; growth at 0.001 µM (CCRF-CEM): 96%; growth at 10 µM (NCI-H460): 61.4%; growth at 0.1 µM (SF-539): 92%; growth at 0.001 µM (LOX IMVI [8]): 100%; growth at 1 µM (SF-268): 22%; growth at 10 µM (SNB-75): 40%; growth at 0.1 µM (KM12): 85%; growth at 10 µM (MDA-MB-231): 46.7%; growth at 10 µM (UACC-257): 71.7%; growth at 1 µM (LOX IMVI [9]): -91%; growth at 10 µM (OVCAR-4): -83%; growth at 10 µM (OVCAR-5 [10]): -89%; growth at 0.001 µM (OVCAR-5 [11]): 72%; growth at 1 µM (PC-3 [12]): -12%; growth at 10 µM (EKVX [13]): -41%; growth at 0.001 µM (HCT-116): 95% |
